{"source": "ChEMBL document CHEMBL4513216", "about": "“Probing the Open Global Health Chemical Diversity Library for Multistage-Active Starting Points for Next-Generation Antimalarials” (ACS Infect Dis, 2020)"}
{"test": "Toxicity liver stage against HepG2, at 10uM", "assay_type": "cell-based", "set-up": "test concentration 10 uM, cell line HepG2-A16-CD81EGFP", "details": "human, HepG2-A16-CD81EGFP cells; read-out: INHIBITION", "in_short": "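Uninfected HepG2-A16-CD81EGFP cells, 3 × 10^3 per well, 1536-well, plated on prespotted compound at 10 μM final, parasite-free screening media added to match infected plates; puromycin 10 μM positive, DMSO 0.5% negative; run in parallel with 48 h PbLuc assay at 37 °C, 5% CO2; viability by CellTiter-Glo luminescence, normalized to controls.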", "units": {"cytotoxicity at 10 µM": "%"}}
{"molecule": "Cc1cnc(-c2nc(-c3cccc(CN4CCOCC4)c3)no2)cn1", "cytotoxicity at 10 µM": -4.21}
{"molecule": "CCOCC(=O)NS(=O)(=O)c1ccc(F)cc1C(F)(F)F", "cytotoxicity at 10 µM": 3.25}
{"molecule": "CC(CNC(=O)c1ccon1)Oc1cccc(Br)c1", "note": "(stereo unspecified)", "cytotoxicity at 10 µM": -1.52}
{"molecule": "CC(C)c1nnc(CN(C)C(c2ccccc2)c2ccc(F)cc2)o1", "note": "(stereo unspecified)", "cytotoxicity at 10 µM": 15.5}
{"molecule": "CC(=O)N1CCCN(C(=O)c2ccc(Sc3ccccn3)cc2)CC1", "cytotoxicity at 10 µM": 10.9}
{"molecule": "Cc1cc(OC(F)F)c(C(=O)N2CCC(N(C)C)CC2)s1", "cytotoxicity at 10 µM": 6.9}
{"molecule": "Cc1csc(CNc2cnn(C(C)C)c2)n1", "cytotoxicity at 10 µM": 9.45}
{"molecule": "Cc1cc(C)cc(C(=O)N2CCCN(CC(N)=O)CC2)c1", "cytotoxicity at 10 µM": -5.65}
{"molecule": "CCc1ccc(C(=O)NCCCC2(C3OCCO3)CCOCC2)cc1", "cytotoxicity at 10 µM": 15.6}
{"molecule": "CC(C)NC(=O)C1CCN(C(C)C(=O)N2CCc3sccc3C2)CC1", "note": "(stereo unspecified)", "cytotoxicity at 10 µM": 5.52}
{"molecule": "CC(C)OCCOCc1cccc(NC(=O)NCc2ccccn2)c1", "cytotoxicity at 10 µM": -2.35}
{"molecule": "COc1ccc(-c2nc(CN3CC(n4nc(C)cc4C)C3)no2)cc1", "cytotoxicity at 10 µM": -3.88}
{"molecule": "CCN(CC)c1ccc(NS(=O)(=O)c2cnn(C)c2)cn1", "cytotoxicity at 10 µM": -7.12}
{"molecule": "Cc1noc(C)c1CCCNc1cnccn1", "cytotoxicity at 10 µM": 10.2}
{"molecule": "CC(C)c1nc(CN(C)C(=O)CCS(=O)(=O)c2ccccc2)no1", "cytotoxicity at 10 µM": -20.3}
{"molecule": "CN1CC2(CCCN(C(=O)c3cnc4ccc(F)cc4c3O)C2)OC1=O", "note": "(stereo unspecified)", "cytotoxicity at 10 µM": 6.25}
{"molecule": "CCn1ncnc1C(C)NC(=O)CC1CCN(C(C)C)CC1", "note": "(stereo unspecified)", "cytotoxicity at 10 µM": -133}
{"molecule": "CCCn1ccnc1CN1CCCC(CC)(CO)C1", "note": "(stereo unspecified)", "cytotoxicity at 10 µM": 3.44}
{"molecule": "OC1CCN(CCCn2ccnc2-c2c[nH]cn2)CC1", "cytotoxicity at 10 µM": -1.57}
{"molecule": "O=c1c(CN2CCOCC2)coc2ccc(Cl)cc12", "cytotoxicity at 10 µM": -3.73}
{"molecule": "COCCN(C)C[C@@H]1CN(C(=O)c2ccc(OC)c(F)c2)C[C@@H]1CO", "cytotoxicity at 10 µM": 2.87}
{"molecule": "CCCn1ccnc1CN1CCCC(O)(CN(C)C)CC1", "note": "(stereo unspecified)", "cytotoxicity at 10 µM": 1.33}
{"molecule": "Cn1c(Cn2ccnc2)nnc1C1CCCN(CC(C)(C)C)C1", "note": "(stereo unspecified)", "cytotoxicity at 10 µM": 3.89}
{"molecule": "COc1cccc(F)c1C(=O)N1C[C@@H](CN(C)CCO)[C@@H](CO)C1", "cytotoxicity at 10 µM": -5.88}
{"molecule": "O=S1(=O)C[C@@H]2[C@H](C1)N(Cc1ncc[nH]1)CCN2CC1CC1", "cytotoxicity at 10 µM": -7.18}
{"molecule": "CCC(O)CNC(=O)C1(N(C)Cc2ccccc2)Cc2ccccc2C1", "note": "(stereo unspecified)", "cytotoxicity at 10 µM": 7.62}
{"molecule": "CCCS(=O)(=O)N1CCN(c2cc(-n3nc(C)cc3C)nc(C)n2)CC1", "cytotoxicity at 10 µM": -13.7}
{"molecule": "Cc1nc(O)c2nnn(C[C@H]3CCCN3C(=O)CCC3CCCC3)c2n1", "cytotoxicity at 10 µM": 5.02}
{"molecule": "Cc1nc(CN2CCCC(c3cc(C(N)=O)[nH]n3)C2)oc1C", "note": "(stereo unspecified)", "cytotoxicity at 10 µM": -31.2}
{"molecule": "Cc1cc(C(=O)O)cc(S(=O)(=O)Nc2ccc3c(c2)OCCO3)c1C", "cytotoxicity at 10 µM": -3.95}
{"molecule": "CS(=O)(=O)NCC1CCCN(C(=O)CCCc2ccccc2)C1", "note": "(stereo unspecified)", "cytotoxicity at 10 µM": -2.78}
{"molecule": "Cc1nc(C)n(CC2CCCN(CC(=O)Nc3ccncc3)C2)n1", "note": "(stereo unspecified)", "cytotoxicity at 10 µM": -5.75}
{"molecule": "Cc1cc(NC(=O)NCC(CC(C)C)N2CCOCC2)n(C)n1", "note": "(stereo unspecified)", "cytotoxicity at 10 µM": -15}
{"molecule": "Cc1ccc(-c2nc(CN3CCCC3Cn3cncn3)co2)cc1", "note": "(stereo unspecified)", "cytotoxicity at 10 µM": -7.29}
{"molecule": "CC(O)CN1CCN(C(=O)c2cccn2Cc2ccccc2)CC1", "note": "(stereo unspecified)", "cytotoxicity at 10 µM": -8.87}
{"molecule": "CCn1c(CNCC2CCCN2c2cccnn2)nc2ccccc21", "note": "(stereo unspecified)", "cytotoxicity at 10 µM": -10.2}
{"molecule": "O=C(NCCNc1ncccn1)N1CCCC1", "cytotoxicity at 10 µM": -12.8}
{"molecule": "O=C(NCc1cccnc1-n1cncn1)c1ccc2c(c1)CCO2", "cytotoxicity at 10 µM": -14.2}
{"molecule": "Cc1ncc(C(=O)NCCNc2ncccc2C#N)s1", "cytotoxicity at 10 µM": -8.18}
{"molecule": "Cc1nc(CN(C)C2CCN(CCCOc3ccc(F)cc3)C2)no1", "note": "(stereo unspecified)", "cytotoxicity at 10 µM": -8.27}
{"molecule": "CCc1nc(CN(C)C2CCN(CCOc3ccccc3)C2)no1", "note": "(stereo unspecified)", "cytotoxicity at 10 µM": -34.6}
{"molecule": "CCn1c(CN2CCCN(C(=O)OC)CC2)nc2c(F)cccc21", "cytotoxicity at 10 µM": -8.6}
{"molecule": "O=C(Cc1ccc2c(c1)OCCO2)NC1CCCC1", "cytotoxicity at 10 µM": -3.07}
{"molecule": "Fc1ccc(-c2nnc(CN3CCn4c(nnc4C4CC4)C3)o2)cc1", "cytotoxicity at 10 µM": 0.577}
{"molecule": "Cc1ccc(-c2nc(CN3CCc4nn(C)c(=O)cc4C3)co2)cc1", "cytotoxicity at 10 µM": -11.6}
{"molecule": "Cn1ccnc1N1CCN(C(=O)Cc2ccc(F)cc2)CC1", "cytotoxicity at 10 µM": 4.73}
{"molecule": "CCN1CCn2c(C)cnc2C12CCN(C(=O)CC(C)C)CC2", "cytotoxicity at 10 µM": -5.93}
{"molecule": "CCOC(=O)[C@]12CCCN(Cc3ccco3)C[C@H]1CN(CCN(C)C)C2", "cytotoxicity at 10 µM": -17.9}
{"molecule": "COCc1cnc2n1CCN(Cc1cccnc1)C2C", "note": "(stereo unspecified)", "cytotoxicity at 10 µM": -8.79}
{"molecule": "CCN(C)C1COC2(CCN(C(=O)c3cccc(Cl)c3)CC2)C1", "note": "(stereo unspecified)", "cytotoxicity at 10 µM": -5.66}
{"molecule": "CO[C@H]1CCN(C(=O)c2ccsc2)[C@@H]2CN(CC3CC3)C[C@H]12", "cytotoxicity at 10 µM": 1.64}
{"molecule": "CN(C)CCN1CCC2(CCN(C(=O)c3cccc(F)c3)CC2)C1=O", "cytotoxicity at 10 µM": -6.19}
{"molecule": "CS(=O)(=O)N1C[C@@H]2C[C@H](C(=O)N3CCOCC3)[C@H](C1)O2", "cytotoxicity at 10 µM": -2.92}
{"molecule": "CSc1ncccc1C(=O)N1C[C@@H]2CC[C@H]1CN(c1cnccn1)C2", "cytotoxicity at 10 µM": -2.72}
{"molecule": "Cc1nonc1CC(=O)N1C[C@H]2CC[C@@H](C1)N(Cc1ccccc1)C2=O", "cytotoxicity at 10 µM": -11.6}
{"molecule": "Cc1ccc(-n2cc3[nH]c(=O)n(C(C)C)n3c2=O)cc1", "cytotoxicity at 10 µM": -8.9}
